Ec RNAP inh – inhibitors of Escherichia coli RNA polymerase. actives 0.2% (n = 62,000). E. coli RNA polymerase, fluorescence transcription assay. P0A8V2. inhibition, %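 (tested at 10 µM)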; in the data active means inhibition above about 20%
Target sequence (P0A8V2 whole entry, looked up): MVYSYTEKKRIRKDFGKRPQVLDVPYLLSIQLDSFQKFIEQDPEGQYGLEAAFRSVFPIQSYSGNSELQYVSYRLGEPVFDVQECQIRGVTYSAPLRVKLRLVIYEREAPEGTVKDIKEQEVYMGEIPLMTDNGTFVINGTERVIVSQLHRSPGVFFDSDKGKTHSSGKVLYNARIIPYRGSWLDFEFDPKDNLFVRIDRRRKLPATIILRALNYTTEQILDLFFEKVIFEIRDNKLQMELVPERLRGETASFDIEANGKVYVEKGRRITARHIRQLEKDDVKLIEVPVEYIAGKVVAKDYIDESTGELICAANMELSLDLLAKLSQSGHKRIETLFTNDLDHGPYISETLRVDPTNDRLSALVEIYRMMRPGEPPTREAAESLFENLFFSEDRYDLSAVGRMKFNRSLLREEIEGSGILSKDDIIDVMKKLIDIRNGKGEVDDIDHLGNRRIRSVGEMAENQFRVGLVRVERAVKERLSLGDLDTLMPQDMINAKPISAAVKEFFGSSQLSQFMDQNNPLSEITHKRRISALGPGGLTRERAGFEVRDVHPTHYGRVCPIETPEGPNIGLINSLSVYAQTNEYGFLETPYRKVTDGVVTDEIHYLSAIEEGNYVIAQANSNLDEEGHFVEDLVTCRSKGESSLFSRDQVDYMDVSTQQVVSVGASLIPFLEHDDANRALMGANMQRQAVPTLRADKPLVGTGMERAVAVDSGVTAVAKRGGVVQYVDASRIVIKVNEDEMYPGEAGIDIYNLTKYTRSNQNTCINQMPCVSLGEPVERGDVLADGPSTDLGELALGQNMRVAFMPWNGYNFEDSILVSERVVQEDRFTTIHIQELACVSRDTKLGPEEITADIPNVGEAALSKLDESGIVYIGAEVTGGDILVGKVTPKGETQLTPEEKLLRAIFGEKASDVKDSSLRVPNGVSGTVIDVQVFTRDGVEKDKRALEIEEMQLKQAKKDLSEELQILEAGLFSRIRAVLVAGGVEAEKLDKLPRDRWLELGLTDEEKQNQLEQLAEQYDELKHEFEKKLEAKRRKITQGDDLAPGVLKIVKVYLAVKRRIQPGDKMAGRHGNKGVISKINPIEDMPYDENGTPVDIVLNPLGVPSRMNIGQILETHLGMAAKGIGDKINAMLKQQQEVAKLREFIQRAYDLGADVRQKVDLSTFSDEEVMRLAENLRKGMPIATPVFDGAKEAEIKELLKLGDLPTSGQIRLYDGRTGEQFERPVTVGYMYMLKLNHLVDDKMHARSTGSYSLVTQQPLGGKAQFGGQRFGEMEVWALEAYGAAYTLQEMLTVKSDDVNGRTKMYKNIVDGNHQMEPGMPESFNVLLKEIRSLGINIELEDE
PMK inhibit – blocks S. pneumoniae phosphomevalonate kinase | inhibition, % at 10 µM | actives 0.49% (n = 65,000) | purified PMK, PK/LDH-coupled NADH absorbance 340 nm;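 active means top-ranked compounds by inhibition in the single 10 µM screen, taking a fixed number of the strongest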
Spn DPM-DC inh – blocks S. pneumoniae diphosphomevalonate decarboxylase; purified DPM-DC, PK/LDH coupled NADH fluorescence; calls only at 10 µM; actives 0.49% (n = 65,000);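 active means the 320 compounds with the highest percent inhibition in the single-dose primary screen, excluding strongly autofluorescent ones, cut at about 32% in these data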;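 further: kinetic rate of NADH fluorescence loss reporting ADP formed by the decarboxylase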
MK inhibit – inhibitors of Streptococcus pneumoniae mevalonate kinase; purified MK, PK/LDH-coupled NADH absorbance 340 nm; inhibition, % at 10 µM; actives 0.48% (n = 65,000); AID 555;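 active means ranked among the strongest by inhibition in the single 10 µM screen, a fixed top-ranked set picked for dose follow-up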
TNAP act mid DEA – human TNAP activation, intermediate phosphate acceptor; purified TNAP, CDP-star luminescence, 100 mM DEA, 30 min; active compounds read high; scale: 0 levamisole-inhibited, 1 vehicle-only enzyme; activation factor at 20 µM; 64,000 tested, under 10 active; P05186;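 active means activation factor of at least 2 at 20 µM, relative to controls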
AP complement – orthogonal test for alternative complement pathway inhibitors; Human serum alternative complement pathway, LPS-coated ELISA, C3 deposition; tested in compound mixtures; inhibition, % at 5 µM; actives 0.08% (n = 62,000); AID 1235;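 active means inhibition above 30% in each of the two pooled mixtures holding the compound, so the lower value exceeds 30%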
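Assay system: human serum alternative complement pathway, C3 deposition on LPS-coated wells; Dosing: 5 µM per compound in ten-compound mixtures; Detection: Anti-C3 ELISA, OD 450 nm; Buffer or medium: Mg2+-EGTA GVB++ buffer containing human serum at 1:15 dilution; Timing: 1 h at 37 °C; Replication: two different pools per compound.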
Each line names hits and unclear results; the compound was inactive in the other large screens. Compounds with a hit are over-represented: about 1.5% of the library has one in this group of screens.

COc1cc(-c2nnc(COc3ccc4ccccc4c3)o2)cc(OC)c1OC	PMK inhibit 28
Cc1nn(C(=O)c2ccc3c(c2)OCO3)c(N)c1-c1ccccc1	none
CC1(C(=O)NC2CCCCCCC2)CCC(=O)N1Cc1ccco1 (stereo not drawn)	PMK inhibit 31
O=C(NC1CCCCCCC1)c1ccc(CNc2c(N3CCOCC3)c(=O)c2=O)cc1	none
CCCCc1c(O)nc(N2CCN(Cc3ccccc3)CC2)[nH]c1=O	Ec RNAP inh 43
COc1cccc(Cn2c(=S)[nH]c3ccc(N4CCOCC4)cc3c2=O)c1	Spn DPM-DC inh active
CCOc1ccc(N(CC(=O)NC(C)CC)S(=O)(=O)c2c(C)noc2C)cc1 (stereo not drawn)	none
CCOc1cc(C(=O)NCCN2CCOCC2)cc(OCC)c1OCC	MK inhibit 50
NC(=O)C1(N2CCCCC2)CCN(Cc2ccccc2Cl)CC1	none
CC1=CCP(=O)(c2ccccc2)C1 (stereo not drawn)	none
CCCn1c(NC(=O)c2ccc(Cl)c(S(=O)(=O)N3CCCC3)c2)nc2ccccc21	none
COc1ccc(CCN2C(=O)C3C4C=CC(C4)C3C2=O)cc1OC (stereo not drawn)	none
COCCNC(=O)C(C#N)c1nc2ccccc2nc1N1CCCCCC1 (stereo not drawn)	Spn DPM-DC inh active
CCS(=O)(=O)N1CCN(C(C)CCc2ccccc2)CC1 (stereo not drawn)	MK inhibit 42
CCOc1ccc(N(CC(=O)NC2CCCC(C)C2C)S(=O)(=O)c2c(C)noc2C)cc1 (stereo not drawn)	Spn DPM-DC inh active
O=C(c1ccccc1)N1CCN(C2CCCCCC2)CC1	none
O=C(c1cc2nc(-c3ccco3)cc(C(F)(F)F)n2n1)N1CCc2ccccc2C1	PMK inhibit 30 (not shown: Spn DPM-DC inh)
Cc1csc(C(C#N)C(=O)c2ccc(S(=O)(=O)N3CCCC3)cc2)n1 (stereo not drawn)	PMK inhibit 25
COc1ccc(-c2nnnn2CCc2ccccc2)cc1	none
CCOc1cc(C(=O)NCc2nnc(SCC(=O)OC)n2C)cc(OCC)c1OCC	PMK inhibit 12
Cc1cnc(SCCc2ccncc2)nc1C	Spn DPM-DC inh active
N#CC(C(=O)NC1CC1)c1nc2ccccc2nc1N1CCCC1 (stereo not drawn)	none
COCCN1Cc2cccc(C(=O)Nc3ccc(S(=O)(=O)N4CCCCCC4)cc3)c2C1=O	none
COCCN1C(=O)c2ccccc2C(C(=O)NCCCN2CCCC2=O)C1c1c[nH]c2ccccc12 (stereo not drawn)	none
COc1ccc(CNC(=O)C(C)NC(=O)c2cc3ccccc3o2)cc1 (stereo not drawn)	Ec RNAP inh 39
CCOC(=O)C1=C(O)C(=O)N(c2ccc(S(N)(=O)=O)cc2)C1c1ccc(OC)cc1 (stereo not drawn)	PMK inhibit 35
CCOc1ccccc1Nc1nc2ccccc2n2cnnc12	none (not shown: Spn DPM-DC inh)
CC1=C(C(=O)OC2CCCC2)C(c2ccc(C)o2)C2=C(CC(c3cccs3)CC2=O)N1 (stereo not drawn)	none
CCOC(=O)C1CCCN(c2nc3ccccc3nc2C(C#N)C(=O)OC(C)COC)C1 (stereo not drawn)	Ec RNAP inh 21
CC1(C)CC(C)(O)P(=O)(c2ccccc2)O1 (stereo not drawn)	PMK inhibit 30
Cc1cccc(NC(=O)c2ccc(S(=O)(=O)N3CCCCC3)cc2)n1	none
Cc1sc2ncnc(NCC(c3ccco3)N(C)C)c2c1C (stereo not drawn)	PMK inhibit 30, MK inhibit 56
CNC(=O)C1CC(=O)N(Cc2ccc3c(c2)OCO3)C(=Nc2ccc(OC)cc2)S1 (stereo not drawn)	PMK inhibit 27
N#CCSc1nnc(COc2ccc3ccccc3c2)o1	none
CC(C)C(=O)Nc1ccc(NC(=O)c2cc3ccccc3o2)cc1	none
COc1ccc2[nH]cc(C3N4CC5(C)CN3CC(C)(C4)C5=O)c2c1 (stereo not drawn)	MK inhibit 48 (no result: Ec RNAP inh, TNAP act mid DEA, AP complement)
Cc1cc2c(c(Sc3ccccc3)n1)C(=O)OC2	none
O=C(NC1CCCCC1)c1cc2nc(-c3ccco3)cc(C(F)(F)F)n2n1	none (not shown: Spn DPM-DC inh)
COC(=O)c1cc(Cl)c(NS(=O)(=O)c2ccccc2)cc1OC	Spn DPM-DC inh active
CCOC(=O)Cc1csc(-n2sc3ccccc3c2=O)n1	Spn DPM-DC inh active, MK inhibit 67
CC(C)=CCCC(C)N(C=O)C(C)CCC=C(C)C (stereo not drawn)	none
CCOC(=O)c1cc2c(=O)n3ccccc3nc2n(C(C)C)c1=NC(=O)c1ccncc1	Spn DPM-DC inh active
COCCNC(=O)C(c1ccc(C)o1)N(Cc1ccc(OC)cc1)C(=O)Cn1nnc2ccccc21 (stereo not drawn)	PMK inhibit 25
O=C(c1ccco1)N1CCN(C2CCCC2)CC1	MK inhibit 50
NC(=O)C1CC(=O)N(Cc2ccc3c(c2)OCO3)C(=Nc2ccccc2)S1 (stereo not drawn)	none
COC(=O)c1ccc(Oc2nc3ccccc3n3c(C)nnc23)cc1	none (no result: AP complement)
COc1ccc(C)cc1NCc1cccc(OC)c1OC	MK inhibit 47
COc1cccc(CNC(=O)C2CCCN(c3nn4c(=O)cc(C)nc4s3)C2)c1 (stereo not drawn)	PMK inhibit 27
O=c1cccccc1NCc1ccccc1	Spn DPM-DC inh active
COc1cc(C2Nc3ccc4ncccc4c3C3=C2C(=O)CCC3)ccc1O (stereo not drawn)	none
Cc1cc(=O)[nH]c2ccccc12	Spn DPM-DC inh active
CCN(CC)S(=O)(=O)c1ccc(NC(=O)c2cccc3c2C(=O)N(CCOC)C3)cc1	Spn DPM-DC inh active
CCN(CC)c1nc2ccccc2n2cnnc12	Spn DPM-DC inh active
CC(Sc1nc2ccccc2s1)C(=O)N1CCOCC1 (stereo not drawn)	none
Nc1nnc(Cc2ccc(Cl)cc2)s1	none
COC(=O)c1ccccc1NC(=O)c1ccc2c(c1)C(=O)N(Cc1ccco1)C2=O	Spn DPM-DC inh active
Cc1cc(=O)oc2cc(OC(C)C(=O)O)c(Cl)cc12 (stereo not drawn)	Spn DPM-DC inh active (no result: Ec RNAP inh, AP complement)
CN1CCN(C(=O)C2CC(c3c(F)cccc3Cl)=NO2)CC1 (stereo not drawn)	none
CCN(CC)CCSc1nc(O)c(C(C)C)c(=O)[nH]1	PMK inhibit 25
CC(C)=CCC/C(C)=C/CN(CC(C)O)CC(C)O (stereo not drawn)	MK inhibit 40
N#CC(C(=O)NC1CCCCC1)c1nc2ccccc2nc1N1CCCCC1 (stereo not drawn)	PMK inhibit 41, Spn DPM-DC inh active
N#CCCN(Cc1cccnc1)C(=O)Nc1cccc(Cl)c1	none
Nc1nnc(CCS(=O)(=O)c2cc(Cl)ccc2Cl)s1	MK inhibit 53

Assay outcomes deposited in PubChem by several laboratories.
